Tests used:
Nitric oxide synthase 1 [1] = target: T1, Nitric oxide synthase 1 (Homo sapiens, UniProt P29475); test: Inhibition of human recombinant nNOS expressed in Escherichia coli assessed as reduction in L-[3H]-citrulline level using L-[3H]-arginine as substrate at 1 mM incubated for 30 mins by liquid scintillation method relative to control
[2] = target: T2, Nitric oxide synthase, inducible (Homo sapiens, UniProt P35228); test: Inhibition of N-terminal His-tagged human recombinant iNOS expressed in Escherichia coli assessed as reduction in L-[3H]-citrulline level using L-[3H]-arginine as substrate at 1 mM incubated for 30 mins by liquid scintillation method relative to control
Nitric oxide synthase 3 [3] = target: T3, Nitric oxide synthase 3 (Rattus norvegicus, UniProt Q62600); test: Inhibition of eNOS in Wistar rat endothelium-intact thoracic aortic rings assessed as inhibition of acetylcholine-evoked relaxation at 100 uM pretreated with compound for 30 mins followed by norepinephrine addition and later incubated with acetylcholine; format: tissue-based, Thoracic aorta; conditions: 0.5 h
T3 sequence (Q62600 whole entry): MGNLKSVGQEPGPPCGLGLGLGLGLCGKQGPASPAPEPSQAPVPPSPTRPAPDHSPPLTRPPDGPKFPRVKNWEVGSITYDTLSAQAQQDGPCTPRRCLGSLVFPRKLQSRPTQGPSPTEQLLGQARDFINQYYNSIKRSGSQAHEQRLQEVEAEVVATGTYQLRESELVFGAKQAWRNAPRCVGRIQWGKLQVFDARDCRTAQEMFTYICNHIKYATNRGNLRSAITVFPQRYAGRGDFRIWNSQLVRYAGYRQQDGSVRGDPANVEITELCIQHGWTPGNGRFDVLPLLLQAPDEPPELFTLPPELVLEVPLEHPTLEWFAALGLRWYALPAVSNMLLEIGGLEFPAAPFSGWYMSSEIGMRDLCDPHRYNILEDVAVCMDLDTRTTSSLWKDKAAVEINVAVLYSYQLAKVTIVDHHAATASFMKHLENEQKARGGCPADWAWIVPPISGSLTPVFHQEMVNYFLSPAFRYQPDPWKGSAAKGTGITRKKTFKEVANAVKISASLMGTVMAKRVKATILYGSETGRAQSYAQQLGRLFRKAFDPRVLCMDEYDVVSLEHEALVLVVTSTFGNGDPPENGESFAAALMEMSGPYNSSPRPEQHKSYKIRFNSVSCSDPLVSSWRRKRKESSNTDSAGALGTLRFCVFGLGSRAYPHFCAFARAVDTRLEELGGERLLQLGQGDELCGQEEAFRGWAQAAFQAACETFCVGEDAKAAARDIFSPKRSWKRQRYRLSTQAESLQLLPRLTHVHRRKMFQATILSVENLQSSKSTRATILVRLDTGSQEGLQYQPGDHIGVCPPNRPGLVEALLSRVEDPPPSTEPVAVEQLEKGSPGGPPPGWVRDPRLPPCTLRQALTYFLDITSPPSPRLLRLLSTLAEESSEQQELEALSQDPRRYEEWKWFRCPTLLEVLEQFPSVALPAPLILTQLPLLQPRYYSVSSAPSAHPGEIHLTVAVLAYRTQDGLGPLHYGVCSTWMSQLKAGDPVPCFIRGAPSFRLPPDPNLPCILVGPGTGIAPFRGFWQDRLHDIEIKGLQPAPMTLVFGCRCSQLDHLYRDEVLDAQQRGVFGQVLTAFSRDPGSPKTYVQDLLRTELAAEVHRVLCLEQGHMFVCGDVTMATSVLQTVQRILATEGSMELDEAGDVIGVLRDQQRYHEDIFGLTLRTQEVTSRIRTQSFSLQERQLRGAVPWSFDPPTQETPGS
How it was run: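 Descending thoracic aortic rings with endothelium were held in Krebs solution at 37 °C, gassed with 95% O2/5% CO2, at 2 g resting tension, with isometric force recorded. Rings were incubated 30 min with test agent or DMSO vehicle (1/10⁶), then contracted with 1 µM norepinephrine. At plateau, acetylcholine was added cumulatively. Relaxation is given as % of norepinephrine contraction; n = rings from different rats; two-way ANOVA with Dunnett.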

[4] = Cytotoxicity against HUVEC assessed as reduction in cell viability at 500 uM measured after 30 mins by MTT assay relative to control; format: cell-based; conditions: human, HUVEC cells, read-out: INH
How it was run: (§1)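 HUVECs seeded at 1x10⁴ cells/well, grown 24 h at 37 °C, switched to serum-free medium for at least 2 h, then exposed to serial dilutions (10 - 500 µM) for 30 min. MTT added for 3 h at 37 °C, formazan dissolved in DMSO, absorbance read at 570 nm minus 630 nm background. Viability given as % of untreated cells. At least three independent runs in triplicate.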

HUVEC = test: Cytotoxicity against HUVEC assessed as reduction in cell viability at 10 to 100 uM measured after 30 mins by MTT assay; format: cell-based; conditions: human, 0.5 h, 500 µM, in the assay text read “10 to 500 uM” for “10 to 100 uM”; how it was run: as §1
Nitric oxide synthase 3 [5] = target: T3, Nitric oxide synthase 3; test: Inhibition of eNOS in Wistar rat endothelium-intact thoracic aortic rings assessed as inhibition of acetylcholine-evoked relaxation at 20 uM pretreated with compound for 30 mins followed by norepinephrine addition and later incubated with acetylcholine; format: tissue-based, Thoracic aorta; conditions: 0.5 h
How it was run: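 Rat descending thoracic aortic rings with endothelium, in Krebs at 37 °C gassed with 95% O₂/5% CO₂, 2 g resting tension, isometric recording. Incubated 30 min with compound (20 µM), L-NAME (100 µM) or DMSO vehicle (1/10⁶), contracted with 1 µM norepinephrine, then cumulative acetylcholine. Relaxation given as % of norepinephrine contraction. Two-way ANOVA with Dunnett's test.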

Nitric oxide synthase 1 [6] = target: T1, Nitric oxide synthase 1; test: Inhibition of human recombinant nNOS expressed in Escherichia coli assessed as reduction in L-[3H]-citrulline level using L-[3H]-arginine as substrate incubated for 30 min by scintillation counting
[7] = target: T2, Nitric oxide synthase, inducible; test: Inhibition of N-terminal His-tagged human recombinant iNOS expressed in Escherichia coli assessed as reduction in L-[3H]-citrulline level using L-[3H]-arginine as substrate incubated for 30 min by scintillation counting

T1 sequence (P29475 whole entry): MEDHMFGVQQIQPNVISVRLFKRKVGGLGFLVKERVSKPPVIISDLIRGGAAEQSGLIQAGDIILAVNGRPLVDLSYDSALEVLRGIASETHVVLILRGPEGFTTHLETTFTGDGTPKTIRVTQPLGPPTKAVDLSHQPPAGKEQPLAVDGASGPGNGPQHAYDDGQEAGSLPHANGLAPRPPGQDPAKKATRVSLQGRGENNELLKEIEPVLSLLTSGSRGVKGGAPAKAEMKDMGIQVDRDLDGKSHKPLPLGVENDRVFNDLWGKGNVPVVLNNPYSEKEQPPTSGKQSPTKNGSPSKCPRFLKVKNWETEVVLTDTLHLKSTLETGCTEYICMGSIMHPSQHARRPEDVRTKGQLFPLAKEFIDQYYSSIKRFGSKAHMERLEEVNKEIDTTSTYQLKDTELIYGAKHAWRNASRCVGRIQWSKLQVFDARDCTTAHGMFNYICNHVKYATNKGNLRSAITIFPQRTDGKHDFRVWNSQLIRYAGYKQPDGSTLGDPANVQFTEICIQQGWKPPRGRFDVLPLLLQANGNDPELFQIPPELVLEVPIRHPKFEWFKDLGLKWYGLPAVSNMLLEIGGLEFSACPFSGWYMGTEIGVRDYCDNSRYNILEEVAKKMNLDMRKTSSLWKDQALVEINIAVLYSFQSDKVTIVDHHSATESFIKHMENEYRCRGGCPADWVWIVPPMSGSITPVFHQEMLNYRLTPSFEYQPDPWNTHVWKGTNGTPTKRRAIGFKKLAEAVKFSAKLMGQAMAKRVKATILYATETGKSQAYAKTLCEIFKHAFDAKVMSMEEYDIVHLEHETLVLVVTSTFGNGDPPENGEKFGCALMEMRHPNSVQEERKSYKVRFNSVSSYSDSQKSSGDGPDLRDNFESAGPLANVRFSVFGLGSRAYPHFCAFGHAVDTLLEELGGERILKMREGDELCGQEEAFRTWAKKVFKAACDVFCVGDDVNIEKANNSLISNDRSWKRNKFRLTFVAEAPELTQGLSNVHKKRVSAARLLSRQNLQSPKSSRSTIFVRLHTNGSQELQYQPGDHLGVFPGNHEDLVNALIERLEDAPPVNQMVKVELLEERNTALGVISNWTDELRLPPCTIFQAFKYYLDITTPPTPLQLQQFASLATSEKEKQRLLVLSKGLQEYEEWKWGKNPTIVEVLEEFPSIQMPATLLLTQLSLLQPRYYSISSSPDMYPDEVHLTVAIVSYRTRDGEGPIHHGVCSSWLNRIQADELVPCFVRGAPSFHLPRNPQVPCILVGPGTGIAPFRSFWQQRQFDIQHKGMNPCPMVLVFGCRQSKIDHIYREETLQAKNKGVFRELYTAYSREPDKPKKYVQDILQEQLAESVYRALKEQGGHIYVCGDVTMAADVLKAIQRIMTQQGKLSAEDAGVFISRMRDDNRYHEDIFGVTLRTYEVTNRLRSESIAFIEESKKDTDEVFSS
T2 sequence (P35228 whole entry): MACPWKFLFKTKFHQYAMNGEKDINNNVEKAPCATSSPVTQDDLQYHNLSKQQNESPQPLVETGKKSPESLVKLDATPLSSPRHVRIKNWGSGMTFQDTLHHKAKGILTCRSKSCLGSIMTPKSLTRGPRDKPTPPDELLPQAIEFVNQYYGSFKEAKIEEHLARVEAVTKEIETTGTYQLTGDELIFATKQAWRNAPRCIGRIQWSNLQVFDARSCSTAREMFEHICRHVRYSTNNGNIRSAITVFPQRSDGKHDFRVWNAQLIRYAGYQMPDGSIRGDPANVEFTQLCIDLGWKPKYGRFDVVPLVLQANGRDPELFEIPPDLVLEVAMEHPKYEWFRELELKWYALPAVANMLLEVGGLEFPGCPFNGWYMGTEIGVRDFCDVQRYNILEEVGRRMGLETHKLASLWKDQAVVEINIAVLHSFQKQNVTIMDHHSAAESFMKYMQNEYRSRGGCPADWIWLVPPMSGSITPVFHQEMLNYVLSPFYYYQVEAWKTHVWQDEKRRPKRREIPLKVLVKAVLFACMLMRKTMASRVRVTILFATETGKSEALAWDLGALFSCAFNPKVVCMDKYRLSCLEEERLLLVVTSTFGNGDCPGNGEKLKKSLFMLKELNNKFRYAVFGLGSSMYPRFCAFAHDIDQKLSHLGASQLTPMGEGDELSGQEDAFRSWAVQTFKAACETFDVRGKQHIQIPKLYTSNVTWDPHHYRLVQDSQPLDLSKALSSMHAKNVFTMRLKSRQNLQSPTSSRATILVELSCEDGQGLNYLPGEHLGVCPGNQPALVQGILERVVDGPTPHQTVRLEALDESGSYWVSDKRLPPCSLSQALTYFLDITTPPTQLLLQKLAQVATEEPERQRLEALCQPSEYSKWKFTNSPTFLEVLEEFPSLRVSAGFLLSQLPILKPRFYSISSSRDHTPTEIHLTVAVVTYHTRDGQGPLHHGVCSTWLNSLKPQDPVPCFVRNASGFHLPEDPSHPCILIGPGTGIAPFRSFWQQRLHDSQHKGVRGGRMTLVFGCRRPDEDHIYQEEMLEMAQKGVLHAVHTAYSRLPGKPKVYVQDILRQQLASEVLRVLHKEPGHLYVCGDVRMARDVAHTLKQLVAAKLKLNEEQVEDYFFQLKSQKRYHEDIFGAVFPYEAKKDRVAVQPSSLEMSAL

Row | inhibition (Nitric oxide synthase 1 [1]) [%] | inhibition [2] [%] | inhibition (INH) (Nitric oxide synthase 3 [5]) | IC50 (Nitric oxide synthase 1 [6]) [µM] | IC50 [7] [µM] | Compound | inhibition (INH) (Nitric oxide synthase 3 [3]) | cytotoxicity at 0.5 h, 500 µM [4] [%] | Activity (HUVEC)
1 | 19 | 57.4 |  |  |  | COc1ccc(N)c(C(O)CCNC(C)=N)c1 (stereo not given) |  |  | 
2 |  |  |  |  |  | COC(=O)[C@@H](N)CCCNC(=N)N[N+](=O)[O-] [L-NAME] | Active |  | 
3 | 12.5 | 99.6 | Not Active | > 1000 | 20 | COc1ccc(N)c(C(O)CCNC(=N)c2ccc(C(F)(F)F)cc2)c1 (stereo not given) |  | 20 | Non-Toxic
4 | 66.5 | 35.6 |  |  |  | N=C(NCCC(=O)c1ccccc1N)c1ccccc1 |  |  | 
5 | 37.4 | 33.4 |  |  |  | N=C(NCCC(=O)c1ccccc1N)c1ccc(Cl)cc1 |  |  | 
6 |  |  |  | > 1000 | 100 | CCNC(=O)NCCC(=O)c1cc(Cl)ccc1N |  |  | 
7 | 89.2 | 97.6 |  | 223 | 59.7 | COc1ccc(N)c(C(=O)CCNC(C)=N)c1 |  |  | 
8 | 86.4 | 75.1 |  |  |  | COc1ccc(N)c(C(=O)CCNC(=N)c2ccc(Cl)cc2)c1 |  |  | 
9 | 28.3 | 16.2 |  |  |  | CC(=N)NCCC(O)c1ccccc1N (stereo not given) |  |  | 
10 | 56 | 68.6 |  |  |  | N=C(NCCC(=O)c1ccccc1N)c1ccc(C(F)(F)F)cc1 |  |  | 
11 |  |  |  | 130 | 180 | CNC(=S)NCCC(O)c1cc(OC)ccc1N (stereo not given) |  |  | 
12 | 85.9 | 94.7 |  | 194 | 45.2 | COc1ccc(N)c(C(=O)CCNC(=N)c2ccccc2)c1 |  | 20 | Non-Toxic
13 | 23.2 | 64.1 |  |  |  | N=C(NCCC(O)c1ccccc1N)c1ccccc1 (stereo not given) |  |  | 
14 | 19.9 | 99.1 |  | > 1000 | 25.6 | CC(=N)NCCC(=O)c1cc(Cl)ccc1N |  | 20 | Non-Toxic
15 | 66.1 | 49.1 |  |  |  | CC(=N)NCCC(O)c1cc(Cl)ccc1N (stereo not given) |  |  | 
16 | 58.5 | 81 |  |  |  | COc1ccc(N)c(C(O)CCNC(=N)c2ccc(Cl)cc2)c1 (stereo not given) |  |  | 
17 | 7.18 | 95.9 |  | > 1000 | 22.5 | COc1ccc(N)c(C(O)CCNC(=N)c2ccccc2)c1 (stereo not given) |  | 20 | Non-Toxic
18 | 36.5 | 60.5 |  |  |  | N=C(NCCC(O)c1ccccc1N)c1ccc(C(F)(F)F)cc1 (stereo not given) |  |  | 
19 | 31.6 | 73.2 |  |  |  | N=C(NCCC(O)c1ccccc1N)c1ccc(Cl)cc1 (stereo not given) |  |  | 
20 | 88.8 | 22.2 |  | 325 | > 1000 | CC(=N)NCCC(=O)c1ccccc1N |  |  | 

Source: ChEMBL document CHEMBL4808198, “Synthesis, bioevaluation and docking studies of new imidamide derivatives as nitric oxide synthase inhibitors” (Bioorg Med Chem, 2021)
